PubChem BioAssay
The source made the active and inactive calls.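 How the source made its calls, unless noted: active means inhibition at or above 50% relative to wild type and mutant plate controls; inactive means inhibition below 50%.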

Assays:
[1] = inhibitors of TNFa-induced NFkB p65 translocation, primary screen, imaging, HUVEC, MLSMR starter and 10KST1 sets (AID 438;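 active means inhibition above 20% together with a positive visual image hit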;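 further: compound added about 3h40 before a 20 min TNFalpha stimulation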;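 on inhibition: signal is the nuclear over cytoplasmic p65 intensity ratio per well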); details: HUVEC TNFa-induced p65 nuclear translocation; cell count: measured here: nuclei count (cytotoxicity indicator), at 2.08 µM; inhibition: at 2 µM, stronger effect = higher value, 0% TNFa-plus-vehicle, 100% no-TNFa wells
[2] = inhibitors of E-selectin induction by TNFa, primary screen, imaging, HUVEC, immunofluorescence, MLSMR starter and 10KST1 sets (AID 487;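 active means visually confirmed hit in the image check and inhibition above 20%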;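 on inhibition: signal is fraction of cell area covered by stained E-selectin grains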;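 on nuclei count: 100% = median nuclei count of all wells on the same plate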); details: HUVEC TNFalpha-induced E-selectin immunofluorescence imaging, at 2 µM; inhibition: stronger effect = higher value; nuclei count: measured here: cell number, toxicity
[3] = DUSP6 inhibitors restoring Erk phosphorylation by chemical complementation, primary imaging in DUSP6-transfected HeLa (AID 609;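 active means compounds giving at least 50% inhibition in the cell-based MKP-3 phosphatase rescue imaging test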;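 on inhibition: phospho-Erk level distribution per well compared with pooled transfected vehicle control wells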); details: HeLa MKP-3 transfected, phospho-Erk imaging KS statistic, at 10 µM, cells stimulated with TPA for 15 min
[4] = biological target: Dual specificity protein phosphatase 6 (Homo sapiens) (UniProt Q16828); test: as above; details: HeLa MKP-3 transfected, phospho-Erk imaging KS statistic; at 10 µM; stronger effect = higher value; cells stimulated with TPA for 15 min
Sequence of Dual specificity protein phosphatase 6 (Homo sapiens) (Q16828 whole entry, looked up): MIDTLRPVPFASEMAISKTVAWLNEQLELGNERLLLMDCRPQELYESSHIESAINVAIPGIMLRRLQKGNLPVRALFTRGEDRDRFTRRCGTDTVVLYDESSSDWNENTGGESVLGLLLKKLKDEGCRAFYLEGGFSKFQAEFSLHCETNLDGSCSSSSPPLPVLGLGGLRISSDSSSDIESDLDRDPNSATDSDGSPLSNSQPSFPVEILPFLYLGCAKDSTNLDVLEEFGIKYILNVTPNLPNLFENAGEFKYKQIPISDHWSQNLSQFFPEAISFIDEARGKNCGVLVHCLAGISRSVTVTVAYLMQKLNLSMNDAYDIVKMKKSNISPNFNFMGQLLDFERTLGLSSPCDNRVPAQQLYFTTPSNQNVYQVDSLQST

[5] = biological target: Voltage-gated potassium channel subunit beta-2 (Rattus norvegicus) (UniProt P62483); test: KvBeta enzyme negative modulators, primary screen, biochemical, NADPH fluorescence (AID 622;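 active means fluorescence slope higher than the sample average by over 3 SD, cut at about -0.22 in these data, passing the limit was not always enough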;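 further: slope of raw intensity against log time taken from 70 to 1610 s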); details: recombinant KvBeta, 4-cyanobenzaldehyde reduction, at 10 µM, stronger effect = higher value
Sequence of Voltage-gated potassium channel subunit beta-2 (Rattus norvegicus) (P62483 whole entry, looked up): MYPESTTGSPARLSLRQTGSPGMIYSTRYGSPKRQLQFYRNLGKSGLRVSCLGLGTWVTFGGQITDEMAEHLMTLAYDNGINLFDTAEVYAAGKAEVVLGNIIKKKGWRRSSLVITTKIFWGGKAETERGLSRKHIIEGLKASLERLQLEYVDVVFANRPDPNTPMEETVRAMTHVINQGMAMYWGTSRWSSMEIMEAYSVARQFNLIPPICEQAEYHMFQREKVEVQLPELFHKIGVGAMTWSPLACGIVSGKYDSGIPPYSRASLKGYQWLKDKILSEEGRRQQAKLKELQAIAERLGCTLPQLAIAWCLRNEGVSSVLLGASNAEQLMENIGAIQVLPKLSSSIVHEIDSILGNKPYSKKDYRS

[6] = biological target: Voltage-gated potassium channel subunit beta-2 (Rattus norvegicus) (UniProt P62483); test: KvBeta positive modulators, primary screen, biochemical, NADPH fluorescence (AID 623;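 active means NADPH fluorescence slope more negative than the mean of all samples by about 3 SD, 99.7% confidence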;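 further: fluorescence intensity change per second fitted from 20 to 320 s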); details: Recombinant KvBeta, NADPH fluorescence decrease slope, 10 min; at 10 µM; stronger effect = lower value
[7] = biological target: Alpha-2C adrenergic receptor (Homo sapiens) (UniProt P18825); test: modulators of alpha2C/GIRK thallium flux, primary screen, cell-based, HEK293 alpha2C/GIRK1/2 (AID 624;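 active means fluorescence slope after compound addition differing from the mean of all screened samples at 99.7% confidence, in either direction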;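 further: slope of fluorescence ratio to pre-addition baseline per second over 15 to 24 s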); details: thallium flux BTC fluorescence, at 10 µM, actives lie on both sides
Sequence of Alpha-2C adrenergic receptor (Homo sapiens) (P18825 whole entry, looked up): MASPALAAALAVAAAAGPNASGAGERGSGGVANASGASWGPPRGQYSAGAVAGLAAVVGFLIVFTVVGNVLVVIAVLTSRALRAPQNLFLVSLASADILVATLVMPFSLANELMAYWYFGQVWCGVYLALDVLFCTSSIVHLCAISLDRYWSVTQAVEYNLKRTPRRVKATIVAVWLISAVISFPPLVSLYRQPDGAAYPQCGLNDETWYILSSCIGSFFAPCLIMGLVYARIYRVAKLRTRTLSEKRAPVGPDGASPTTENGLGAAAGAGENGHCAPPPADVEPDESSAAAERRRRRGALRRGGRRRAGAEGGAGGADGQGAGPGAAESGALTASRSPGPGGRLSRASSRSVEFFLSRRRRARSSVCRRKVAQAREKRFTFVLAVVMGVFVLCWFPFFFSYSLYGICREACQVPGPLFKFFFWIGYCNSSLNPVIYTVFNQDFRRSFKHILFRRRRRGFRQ

[8] = inhibitors of larval lipid processing in zebrafish, primary screen, whole organism, PED6 fluorescence, gall bladder and intestine (AID 686;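 active means a full or partial loss of lipid-probe fluorescence in the fish gall bladder, intestine or both, judged by eye; inactive means no fluorescence loss, or compound toxic to the fish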;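 further: larvae 5 to 7 days old with five fish per well; signal comes from phospholipase A2 cleavage of quenched PED6 carried via bile; overnight exposure to compound and PED6 before scoring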); details: Zebrafish larvae PED6 lipid processing, fluorescence scoring; screened at 20 µM (by protocol)
Outline: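 system = live zebrafish larvae aged 5-7 days, whole organism | probe or stimulus = ingested quenched lipid PED6 at 100 nM | doses = 20 µM single dose | timing = overnight exposure | detection = fluorescence microscopy with visual scoring of gall bladder and intestine | read-out = visual per-well fluorescence inhibition score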

[9] = inhibitors of Chlamydomonas gravitaxis, primary screen, whole organism, Chlamydomonas reinhardtii, WT vs cilia-less mutant, absorbance, 96-well (AID 463189); details: OD600 absorbance, 2 days, at 10 µM, stronger effect = higher value;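 further: 0% = wild type cc124 cells in DMSO and 100% = ciliumless bld1 mutant cells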
[10] = measured here: cell density z-score
[11] = measured here: nuclear c-Myc green intensity z-score
[12] = measured here: nuclear pErk red intensity z-score, stronger effect = higher value

SMILES	cell count [1]	inhibition [1]	inhibition [2]	nuclei count [2]	z-score [3, 10]	z-score [3, 11]	z-score [3, 12]	inhibition [4]	fluorescence slope [5]	NADPH fluorescence slope [6]	slope [7]	outcome [8]	inhibition [9]
CCCOc1ccc(Cn2c(O)cc(=O)[nH]c2=O)cc1	568	0% (inactive)	-90.4% (inactive)	188%	-0.648	-0.788	0.279	-8.95% (inactive)	-0.372 (inactive)	-3.5e-05 (inactive)	0.00508 (inactive)	inactive	-1.95% (inactive)
Oc1ccccc1CNn1cnnc1	563	-0.7% (inactive)	-6.7% (inactive)	168%	-0.0903	-0.194	0.333	-3.5% (inactive)	-0.324 (inactive)	1.4e-05 (inactive)	0.00654 (inactive)	inactive	18.3% (inactive)
CN=c1sc2ccccc2n1CC(O)COc1ccccc1 (stereo unspecified)	462	-11% (inactive)	-95.8% (inactive)	204%	-0.699	0.37	0.00223	-0.624% (inactive)	-0.362 (inactive)	-2.9e-05 (inactive)	0.00426 (inactive)	inactive	-3.38% (inactive)
CC1CN(C2CCN(S(=O)(=O)c3ccc4ccccc4c3)CC2)CC(C)O1 (stereo unspecified)	396	-19.4% (inactive)	-273% (inactive)	173%	0.701	-1.69	1.26	-0.159% (inactive)	-0.389 (inactive)	-3.5e-05 (inactive)	0.00656 (inactive)	inactive	110% (active)
C=C(C)CSC1=C(C#N)C(c2ccsc2)CC(=O)N1 (stereo unspecified)	486	-5% (inactive)	8.3% (inactive)	121%	-1	-0.892	0.991	-5.89% (inactive)	-0.512 (inactive)	-6.2e-05 (inactive)	0.00453 (inactive)	inactive	13% (inactive)
CCc1cc2c(=O)c(-c3cscn3)coc2c(CN(C)C)c1O	517	-8.2% (inactive)	-53.3% (inactive)	86.5%	0.222	-0.434	0.878	1.9e-07% (inactive)	-0.0873 (inactive)	-2.5e-06 (inactive)	0.00409 (inactive)	inactive	15.7% (inactive)
CSc1nc(N)c(C#N)c(-c2ccccc2Cl)c1C#N	361	-5.2% (inactive)	16.8% (inactive)	95%	-2.2	1.67	-0.0312	-2.07% (inactive)	-0.456 (inactive)	-0.000311 (inactive)	0.00479 (inactive)	inactive	-18.7% (inactive)
COc1cccc(-c2nc(NCC3CCCO3)c3ccccc3n2)c1O (stereo unspecified)	553	-3.3% (inactive)	-74.2% (inactive)	131%	-1.22	0.707	0.124	1.6e-07% (inactive)	-0.34 (inactive)	-2.8e-05 (inactive)	0.00373 (inactive)	inactive	55.5% (active)
COc1cc(C(=O)Nc2nccs2)cc(OC)c1OC	542	-19.4% (inactive)	53.4% (inactive)	163%	1.12	-0.213	0.494	-13.3% (inactive)	-0.409 (inactive)	-6e-05 (inactive)	0.00501 (inactive)	inactive	-0.002% (inactive)
CCCCCCn1c(C(C)O)nc2ccccc21 (stereo unspecified)	528	-16.2% (inactive)	-111% (inactive)	156%	1.01	-0.165	-1.61	11.9% (inactive)	-0.5 (inactive)	-5.9e-05 (inactive)	0.0045 (inactive)	inactive; toxic	28% (inactive)
CCOC(=O)CC(=O)CSc1nc(N)c(C#N)c(-c2ccc(F)cc2)c1C#N	650	-5.7% (inactive)	44% (inactive)	167%	-1.03	0.96	2.1	-7.28% (inactive)	-0.366 (inactive)	-6.3e-05 (inactive)	0.00627 (inactive)	inactive	-14.2% (inactive)
CCc1cccc(CC)c1N(COC)C(=O)Cn1nnc2ccccc21	369	-11% (inactive)	-230% (inactive)	180%	0.728	0.454	-0.0174	20.8% (inactive)	-0.394 (inactive)	-2.8e-05 (inactive)	0.00431 (inactive)	inactive	23.5% (inactive)
COc1ccc(NC2CC(=O)N(C)C2=O)cc1 (stereo unspecified)	334	-4.4% (inactive)	15% (inactive)	92.4%	-0.811	0.0749	1.77	7.42% (inactive)	-0.424 (inactive)	1.4e-05 (inactive)	0.00509 (inactive)	inactive	30.2% (inactive)
O=C(Oc1ccccc1N1C(=O)CCC1=O)c1ccco1	545	4.9% (inactive)	-119% (inactive)	118%	0.222	-0.0545	0.413	3.5% (inactive)	-0.557 (inactive)	-6.4e-05 (inactive)	0.0069 (inactive)	inactive	-13.9% (inactive)
O=C(CCC1CCCC1)N1CCC(N2CCN(c3ccccc3)CC2)CC1	411	-9.4% (inactive)	-188% (inactive)	140%	0.947	0.889	-0.837	9.39% (inactive)	-0.446 (inactive)	4.6e-06 (inactive)	0.00549 (inactive)	inactive	62.1% (active)
Cc1cc(C)nc(CC(N)=O)n1	623	-3.1% (inactive)	3.3% (inactive)	142%	0.214	0.0631	0.457	6.04% (inactive)	-0.508 (inactive)	-4e-05 (inactive)	0.0046 (inactive)	inactive	14.5% (inactive)
O=C1OC2CCC1(c1ccccc1)C2 (stereo unspecified)	573	-7% (inactive)	40.2% (inactive)	137%	-1.09	0.357	0.719	-5.89% (inactive)	-0.524 (inactive)	-7.2e-05 (inactive)	0.00472 (inactive)	inactive	-4.76% (inactive)
CC1=CC=CN2CC(O)CN=C12 (stereo unspecified)	552	-3.9% (inactive)	-109% (inactive)	196%	-0.0904	1.89	-0.427	22.1% (inactive)	-0.33 (inactive)	-1.5e-05 (inactive)	0.00477 (inactive)	inactive	4.05% (inactive)
COCCN(C(=O)Nc1ccccc1)c1ccccc1C	443	-5.7% (inactive)	-107% (inactive)	186%	-1.02	-0.17	-0.3	-3.95% (inactive)	-0.32 (inactive)	6.1e-06 (inactive)	0.00472 (inactive)	inactive	-5.98% (inactive)
CC1(C)Cc2c(C#N)c(SCC(=O)c3ccccc3)nc(N3CCCC3)c2CO1	520	-6.5% (inactive)	15.1% (inactive)	115%	1.33	-0.926	-0.674	9.82% (inactive)	-0.395 (inactive)	8.2e-06 (inactive)	0.00654 (inactive)	inactive	46.4% (inactive)
Nc1nc(NC(=O)Cc2ccccc2)nn1-c1ccccc1	330	-5.8% (inactive)	16% (inactive)	153%	-1.12	1.13	0.973	9.42% (inactive)	-0.381 (inactive)	-0.000121 (inactive)	0.00768 (inactive)	inactive	14.3% (inactive)
Cc1c(Cl)c(C(F)(F)F)nn1CC(=O)N1CCSCC1	511	-3.6% (inactive)	-110% (inactive)	152%	-0.563	-0.304	1.29	-9.7% (inactive)	-0.555 (inactive)	-4.7e-05 (inactive)	0.00531 (inactive)	inactive	-2.53% (inactive)
Clc1ccccc1-c1nnc2sc(-c3ccco3)nn12	568	-10.6% (inactive)	37.2% (inactive)	88.5%	-0.391	-0.433	1.6	4.72% (inactive)	-0.43 (inactive)	-4.6e-05 (inactive)	0.00572 (inactive)	inactive	85.1% (active)
COc1cccc(OC)c1-c1nn2c(-c3ccccc3Cl)nnc2s1	611	-4.2% (inactive)	-50.2% (inactive)	159%	1.55	-0.0979	-0.298	-6.06% (inactive)	-0.444 (inactive)	-0.000105 (inactive)	0.00355 (inactive)	inactive	101% (active)
COc1cc(/C=N/O)ccc1OCc1ccc(C(=O)O)cc1	587	-21.9% (inactive)	-51.1% (inactive)	154%	-1.09	0.882	0.52	-0.608% (inactive)	-0.357 (inactive)	-5.9e-05 (inactive)	0.00492 (inactive)	inactive	-7.38% (inactive)
CCOc1ccc(-c2nnc3sc(COc4ccccc4)nn23)cc1	502	-11.7% (inactive)	-288% (inactive)	155%	-0.358	-0.85	1.78	-15% (inactive)	-0.405 (inactive)	-0.000151 (inactive)	0.00528 (inactive)	inactive	53.8% (active)
COc1nc(N(C)S(=O)(=O)c2ccc(C)cc2)nc(C)c1Cl	587	-20% (inactive)	-69% (inactive)	177%	-0.267	-0.856	1.29	7.73% (inactive)	-0.362 (inactive)	-1.7e-05 (inactive)	0.00412 (inactive)	inactive	-4.99% (inactive)
